Measurements of several laboratories.
CCKBR: Gastrin/cholecystokinin type B receptor (CCKBR, Homo sapiens, UniProt P32239)
MTNR1A: Melatonin receptor type 1A (MTNR1A, Homo sapiens, UniProt P48039)
MMP3: Stromelysin-1 (MMP3, Homo sapiens, UniProt P08254)
FAAH: Fatty-acid amide hydrolase 1 (FAAH, Homo sapiens, UniProt O00519)
BDKRB1: B1 bradykinin receptor (BDKRB1, Homo sapiens, UniProt P46663)
HTR2C: 5-hydroxytryptamine receptor 2C (HTR2C, Homo sapiens, UniProt P28335)
PTGS1: Prostaglandin G/H synthase 1 (PTGS1, Homo sapiens, UniProt P23219)

| Compound | target | assay | setting | inhibition [%] |
| --- | --- | --- | --- | --- |
| Cc1ncc(C)n2nc(/C=C/c3nc(N4CCCC4)cc(N4CCOCC4)n3)nc12 | CCKBR | cell-free assay | 10 µM | -16 |
| CC(C)N1CCC[C@H]1CNC(=O)c1cn(C2CCCC2)c(=O)c2c1c1ccccc1n2C | MTNR1A | ligand displacement, radioligand | 10 µM | 37 |
| CCCCc1ccc(C(=O)O)nc1 | MMP3 | enzyme activity, inhibitor | 1 mM, pH 6 | > 80 |
| CCN(C(=O)Oc1nsnc1N1CCCCC1)c1ccccc1 | FAAH | enzyme activity, inhibitor | 10 µM, cell membranes | 24 |
| CC(C)C[C@H](NC(=O)[C@H](Cc1ccccc1)NC(=O)c1cnccn1)B(O)O | Complement C1r subcomponent (Homo sapiens, UniProt P00736) | enzyme activity, inhibitor | 33 µM | 44.5 |
| CCOC(=O)c1ccc(OC(=O)CCCCCNC(=N)N)cc1 | MMP3 | enzyme activity, inhibitor | 10 µM | 18 |
| CN(C(=O)Oc1nsnc1N1CCCCC1)c1ccc([N+](=O)[O-])cc1 | FAAH | enzyme activity, inhibitor | 10 µM, cell membranes | 19 |
| CCN(CC)CCCC[C@H](NC(=O)[C@H](CC(C)C)NC(=O)[C@H](C)NC(=O)[C@H](Cc1ccccc1)NC(=O)c1ccc(C(C)(C)C)cc1)C(=O)N[C@@H](CO)C(=O)OC | MTNR1A | ligand displacement, radioligand | 10 µM | 8 |
| N=C(N)c1ccc2cc(OC(=O)c3ccc(N=C(N)N)cc3)ccc2c1 | MMP3 | enzyme activity, inhibitor | 10 µM | 0 |
| COc1ccc(S(=O)(=O)N2CCCCC2)cc1C | BDKRB1 | ligand displacement, radioligand | 10 µM | < 30 |
| COc1ccc(S(=O)(=O)N(CC(=O)NO)CC(C)C)cc1 | MMP3 | enzyme activity, inhibitor | 1 µM | 100 |
| COCCN(CCOC)C(=O)[C@@]12C[C@@H]1[C@@H](n1cnc3c(N)nc(Cl)nc31)[C@H](O)[C@@H]2O | HTR2C | ligand displacement, radioligand | 10 µM | 12 |
| CN(C(=O)Oc1nsnc1N1CCCCC1)c1ccc(C#N)cc1 | FAAH | enzyme activity, inhibitor | 10 µM, cell membranes | 19 |
| COCc1c(-c2cc3cc(C)cc(OC)c3s2)c2c(N)ncnn2c1CN1CCNC(=O)C1 | Tyrosine-protein kinase receptor Tie-1 (TIE1, Homo sapiens, UniProt P35590) | cell-free assay, competition with immobilised ligand | 1 µM | 83 |
| CN(C(=O)Oc1nsnc1N1CCCCC1)c1cccc(F)c1 | FAAH | enzyme activity, inhibitor | 10 µM, cell membranes | 48 |
| O=C(Cc1c[nH]c2cc(Cl)ccc12)N1CCC(n2ccnc2)CC1 | Trypanothione synthetase (Trypanosoma cruzi, UniProt Q9GT49) | enzyme activity, inhibitor, absorbance | 25 µM | 6.2 |
| Cn1cc(-c2cccc(N3CCc4c(sc5c4CC(C)(C)C5)C3=O)c2CO)cc(Nc2ccncn2)c1=O | Aurora kinase A (AURKA, Homo sapiens, UniProt O14965) | enzyme activity, inhibitor | 1 µM | 3 |

| Compound | target | assay | setting | inhibition [%] |
| --- | --- | --- | --- | --- |
| Clc1ccc2c(C3CCN(CCc4c[nH]c5ccccc45)CC3)c[nH]c2c1 | PTGS1 | enzyme activity, inhibitor | 10 µM | 31 |
| CN(C(=O)Oc1nsnc1N1CCCCC1)c1cccc(-c2ccccc2)c1 | FAAH | enzyme activity, inhibitor | 10 µM, cell membranes | 13 |
| O=C(Nc1cccnn1)N1CCN([C@@H]2CCOc3cc(C(F)(F)F)ccc32)CC1 | MTNR1A | ligand displacement | 20 µM | 16 |
| C#Cc1n[nH]c2c(-c3cn(C(C)c4ccccn4)c(=O)[nH]c3=O)cc(F)cc12 (stereo not drawn) | Rho-associated protein kinase 1 (ROCK1, Homo sapiens, UniProt Q13464) | enzyme activity, inhibitor | 1 µM | -2.6 |
| c1ccc(C(NCCNC(c2ccccc2)c2ccccc2)c2ccccc2)cc1 | PTGS1 | enzyme activity, inhibitor | 10 µM | 66 |
| COc1cc2c3c(c1OC)-c1cc4c(cc1CC3N(C)CC2)OCO4 (racemic) | HTR2C | ligand displacement, radioligand | 10 µM | 103 |
| CN(CCN1CCC(OC(=O)Nc2ccccc2-c2ccccc2)CC1)C(=O)c1ccc(CN2CCC(C(N)=O)CC2)cc1 | BDKRB1 | ligand displacement, radioligand | 1 µM | 0 |
| C#Cc1n[nH]c2c(-c3cn([C@@H](C)c4ccccc4)c(=O)[nH]c3=O)cc(F)cc12 | Aurora kinase C (AURKC, Homo sapiens, UniProt Q9UQB9) | enzyme activity, inhibitor | 0.1 µM | -1.2 |
| COc1ccccc1N(C)C(=O)Oc1nsnc1N1CCCCC1 | FAAH | enzyme activity, inhibitor | 10 µM, cell membranes | 18 |
| Cn1cc(-c2cc(F)cc(N3CCn4c(cc5c4CCCC5)C3=O)c2CO)cc(Nc2ccc(N3CCN(C4COC4)CC3)cn2)c1=O | Mitogen-activated protein kinase kinase kinase 8 (MAP3K8, Homo sapiens, UniProt P41279) | enzyme activity, inhibitor | 0.1 µM | 17 |
| CN(C(=O)Oc1nsnc1N1CCCCC1)C1CCCCCCC1 | FAAH | enzyme activity, inhibitor | 10 µM, cell membranes | 13 |
| CN(C)C(=O)COC(=O)Cc1ccc(OC(=O)c2ccc(NC(=N)N)cc2)cc1 | MMP3 | enzyme activity, inhibitor | 10 µM | 27 |
| Cc1cc(C)c(N(C)C(=O)Oc2nsnc2N2CCCCC2)c(C)c1 | FAAH | enzyme activity, inhibitor | 10 µM, cell membranes | 7 |
| CC(C)Cn1cnc2c(N)nc3ccccc3c21 | MTNR1A | ligand displacement, radioligand | 10 µM | 32 |
| C[C@H](C(=O)N[C@H]1COc2ccccc2[C@@H]1S(C)(=O)=O)c1ccc(F)cc1 | CCKBR | cell-free assay | 10 µM | 7 |
| COc1cc(Nc2ncc(F)c(Nc3ccc4c(n3)NC(=O)C(C)(C)O4)n2)cc(OC)c1OC | Serine/threonine-protein kinase ULK3 (ULK3, Homo sapiens, UniProt Q6PHR2) | binding | 10 µM | 100 |
